Consider four molecules from ChEMBL document CHEMBL1134337, “Behavioral approach to nondyskinetic dopamine antagonists: identification of seroquel” (J Med Chem, 2001).

The subject of test [1] is Mus musculus. Nature of the test: Antagonism of apomorphine induced climbing was determined in female swiss -Webster mice after (po) administration of 5 mg/kg. It counts as functional. An outline of the steps:
(§1)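 Female Swiss-Webster mice (about 20 g) were fasted about 24 h, then given test compound or vehicle ip or po (N = 20 per group). Vehicle was 0.5% w/w hydroxypropylmethylcellulose with 0.1% w/w Tween 80 in water. After 30 min, mice received apomorphine HCl 1.25 mg/kg sc. At 13 min, each mouse was watched for 1 min; score was mean of highest and lowest rung of 27. Groups were compared with vehicle by Student's t-test.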

Test [2] deals with Mus musculus. Nature of the test: Antagonism of apomorphine induced climbing was determined in female swiss -Webster mice after (ip) administration of 20 mg/kg. Type of test: functional. An outline of the steps:
as §1

The subject of test [3] is Mus musculus. Description: Antagonism of apomorphine induced climbing was determined in female swiss -Webster mice after (p.o.) +SKF525A administration of 2.5 mg/kg. It counts as functional. Particulars: route oral. An outline of the steps: as §1
Test [4] has as its system Mus musculus. Nature of the test: Antagonism of apomorphine induced climbing was determined in female swiss -Webster mice after (po) administration of 2.5 mg/kg. It counts as functional. In a few lines: as §1
The test system of test [5] is Mus musculus. Nature of the test: Antagonism of apomorphine induced climbing was determined in female swiss -Webster mice after (p.o.) +SKF525A administration of 20 mg/kg. It counts as functional. Particulars: route oral. In a few lines:
as §1

Test [6] has as its system Mus musculus. Description: Antagonism of apomorphine induced climbing was determined in female swiss -Webster mice after (po) administration of 10 mg/kg. Type of test: functional. An outline of the steps: as §1
Test [7] concerns Mus musculus. Description: Antagonism of apomorphine induced climbing was determined in female swiss -Webster mice after (ip) administration of 40 mg/kg. It counts as functional. In a few lines: as §1
The test system of test [8] is Mus musculus. Nature of the test: Antagonism of apomorphine induced climbing was determined in female swiss -Webster mice after (ip) administration of 2.5 mg/kg. Type of test: functional. In a few lines: as §1
The subject of test [9] is Mus musculus. Nature of the test: Antagonism of apomorphine induced climbing was determined in female swiss -Webster mice after (ip) administration of 10 mg/kg. Type of test: functional. In a few lines: as §1
Test [10] concerns Mus musculus. Nature of the test: Antagonism of apomorphine induced climbing was determined in female swiss -Webster mice after (p.o.) +SKF525A administration of 10 mg/kg. Type of test: functional. The note with it: route oral. In a few lines: as §1
For test [11], the system named is Mus musculus. Nature of the test: Antagonism of apomorphine induced climbing was determined in female swiss -Webster mice after (p.o.) +SKF525A administration of 5 mg/kg. Type of test: functional. Particulars: route oral. In a few lines:
as §1

The target of test [12] is D(2) dopamine receptor (Rattus norvegicus) (UniProt P61169). Description: Binding affinity at dopamine receptor D2 from rat by spiropiperidone displacement. An outline of the steps:
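D2 receptor binding was read as % displacement of spiropiperidone, with test compound at 1000 nM unless stated otherwise. IC50 values used at least five concentrations per compound in triplicate. Each value is the mean of two replicate experiments differing by 5% or less.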

The test system of test [13] is Mus musculus. Nature of the test: Antagonism of apomorphine induced climbing was determined in female swiss -Webster mice after (ip) administration of 5 mg/kg. Type of test: functional. In a few lines:
as §1

Test [14] has as its system Mus musculus. Nature of the test: Antagonism of apomorphine induced climbing was determined in female swiss -Webster mice after (po) administration of 40 mg/kg. Type of test: functional. An outline of the steps:
as §1

Test [15] has as its system Mus musculus. Description: Antagonism of apomorphine induced climbing was determined in female swiss -Webster mice after (p.o.) +SKF525A administration of 40 mg/kg. The note with it: route oral. Type of test: functional. An outline of the steps: as §1
Test [16] deals with Mus musculus. Nature of the test: Antagonism of apomorphine induced climbing was determined in female swiss -Webster mice after (po) administration of 20 mg/kg. It counts as functional. In a few lines:
as §1

Test [17] deals with Mus musculus. Description: Antagonism of apomorphine induced climbing was determined in female swiss -Wbster mice after (ip) administration of 40 mg/kg. It counts as functional. In a few lines:
as §1

Test [18] concerns Mus musculus. Nature of the test: Antagonism of apomorphine induced climbing was determined in female swiss -Wbster mice after (po) administration of 40 mg/kg. It counts as functional. An outline of the steps: as §1
Test [19] relates to Mus musculus. Description: Antagonism of apomorphine induced swimming was determined in female swiss -Wbster mice after (po) administration of 20 mg/kg. It counts as functional.
Test [20] has as its system Mus musculus. Nature of the test: Antagonism of apomorphine induced swimming was determined in female swiss -Wbster mice after (po) administration of 80 mg/kg. Type of test: functional.
Test [21] concerns Mus musculus. Nature of the test: Antagonism of apomorphine induced swimming was determined in female swiss -Wbster mice after (po) administration of 40 mg/kg. It counts as functional.
For test [22], the system named is Mus musculus. Description: Antagonism of apomorphine induced climbing was determined in female swiss -Wbster mice after (ip) administration of 20 mg/kg. It counts as functional. An outline of the steps: as §1
Test [23] concerns Mus musculus. Description: Antagonism of apomorphine induced climbing was determined in female swiss -Wbster mice after (po) administration of 20 mg/kg. Type of test: functional. An outline of the steps:
as §1

For test [24], the system named is Mus musculus. Nature of the test: Antagonism of apomorphine induced climbing was determined in female swiss -Wbster mice after (ip) administration of 80 mg/kg. It counts as functional. An outline of the steps:
as §1

Test [25] relates to Mus musculus. Nature of the test: Antagonism of apomorphine induced climbing was determined in female swiss -Wbster mice after (po) administration of 80 mg/kg. Type of test: functional. In a few lines:
as §1

The nature of test [26]: Number of animals showing dyskinesias was determined in haloperidol sensitized 9 cebus monkeys after (po) administration of 80 mg/kg. Type of test: functional. An outline of the steps: (§2)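 Adult female and male Cebus monkeys sensitized with oral haloperidol 1 mg/kg once per week until dyskinetic reactions occurred. Test drug given orally (2 mL/kg) in 0.5% w/w hydroxypropylmethylcellulose with 0.1% w/w Tween 80 in distilled water, at least 2 weeks between treatments. Two observers watched continuously for 6-7 h, recording reaction type and severity every 30 min. Score is monkeys with dyskinesias/monkeys tested.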

The test system of test [27] is Mus musculus. Nature of the test: Antagonism of apomorphine induced swimming was determined in female swiss -Webster mice after (ip) administration of 40 mg/kg. It counts as functional.
Test [28] is described as follows: Number of animals showing dyskinesias was determined in haloperidol sensitized cebus monkey after (po) administration of 40 mg/kg. It counts as functional. In a few lines: as §2
Test [29] has as its system Mus musculus. Description: Antagonism of apomorphine induced swimming was determined in female swiss -Webster mice after (ip) administration of 20 mg/kg. Type of test: functional.
Test [30] has as its system Mus musculus. Nature of the test: Antagonism of apomorphine induced swimming was determined in female swiss -Webster mice after (ip) administration of 2.5 mg/kg. It counts as functional.
Test [31] concerns Mus musculus. Description: Antagonism of apomorphine induced swimming was determined in female swiss -Webster mice after (ip) administration of 5 mg/kg. It counts as functional.
The subject of test [32] is Mus musculus. Nature of the test: Antagonism of apomorphine induced swimming was determined in female swiss -Webster mice after (ip) administration of 10 mg/kg. It counts as functional.
Test [33] in a line: Number of animals showing dyskinesias was determined in haloperidol sensitized 5 cebus monkeys after (po) administration of 20 mg/kg; 5/5. It counts as functional. An outline of the steps: as §2
A further test has as its target D(2) dopamine receptor (Rattus norvegicus, UniProt P61169). Nature of the test: Inhibition of spiropiperidone binding at dopamine receptor D2 of rat.
The nature of test [34]: Number of animals showing dyskinesias was determined in haloperidol sensitized 5 cebus monkeys after (po) administration of 5 mg/kg. Type of test: functional. An outline of the steps: as §2

Sequence of D(2) dopamine receptor (Rattus norvegicus) (P61169 whole entry): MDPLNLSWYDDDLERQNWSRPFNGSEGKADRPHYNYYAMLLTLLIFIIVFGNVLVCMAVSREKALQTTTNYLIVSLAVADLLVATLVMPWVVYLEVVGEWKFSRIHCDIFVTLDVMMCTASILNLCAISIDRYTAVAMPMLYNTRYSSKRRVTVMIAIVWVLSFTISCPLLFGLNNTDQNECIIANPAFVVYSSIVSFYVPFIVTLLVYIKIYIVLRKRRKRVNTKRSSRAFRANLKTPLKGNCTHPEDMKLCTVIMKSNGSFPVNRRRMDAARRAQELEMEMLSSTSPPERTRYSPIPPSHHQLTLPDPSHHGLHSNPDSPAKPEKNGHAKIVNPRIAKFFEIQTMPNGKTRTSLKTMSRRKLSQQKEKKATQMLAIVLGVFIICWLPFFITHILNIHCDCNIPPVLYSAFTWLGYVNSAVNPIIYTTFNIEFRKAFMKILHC
Sequence of D(2) dopamine receptor (P61169 whole entry): as above

Regarding `CN1CCN(C2=Nc3ccccc3Oc3ccccc32)CC1`, the Activity is listed as 13 in the test with Mus musculus [1]; 0 in the test on Mus musculus [2]; 25 in the test on Mus musculus [3]; 19 in the test on Mus musculus [4]; 18 in the test on Mus musculus [5]; 10 in the test on Mus musculus [6]. In addition, the Activity in the test with Mus musculus [7] stood at 3; in the test with Mus musculus [8], 19; in the test with Mus musculus [9], 2; in the test on Mus musculus [10], 24; in the test on Mus musculus [11], 19; with Mus musculus [13] it was 13. Besides, the figures for the Activity in the test on Mus musculus [14], in the test with Mus musculus [15] and with Mus musculus [16] were 3, 19 and 3, respectively. The molecule also had a % displacement of spiropiperidone in [12] of 27%.
Regarding `OCCOCCN1CCN(C2=Nc3ccccc3Cc3ccccc32)CC1`, the Activity with Mus musculus [17] was determined as 17; with Mus musculus [18], 17; in the test on Mus musculus [19], 1; in the test on Mus musculus [20], 3; in the test on Mus musculus [21], 1; in the test with Mus musculus [22] it was 21. In addition, the Activity was 24 with Mus musculus [23], 2 in the test with Mus musculus [24] and 10 in the test on Mus musculus [25]. Also, the % displacement of spiropiperidone in test [12] was found to be 22%. The No of monkeys in [26] was 0.
On to `c1ccc2c(c1)N=C(N1CCN(CC3COCCO3)CC1)c1ccccc1S2` (stereo not given), for which the Activity in the test on Mus musculus [2] is 0; in the test with Mus musculus [27], 30; with Mus musculus [7], 2; in the test with Mus musculus [8], 14; with Mus musculus [9], 1; in the test with Mus musculus [29], 20. Moreover, the Activity is 6 with Mus musculus [13], 8 in the test on Mus musculus [30], 13 in the test with Mus musculus [31] and 20 in the test with Mus musculus [32]. The No of monkeys in [28] was 2. The same molecule displayed a % displacement of spiropiperidone in test [12] of 50%.
Usually IC50 stands for the concentration that gives 50% inhibition. On to `COCC(CCN1CCN(C2=Nc3ccccc3Sc3ccccc32)CC1)OC` (stereo not given), for which the figures for the No of monkeys in test [33] and in test [34] were 5 and 0, respectively. Also, the Activity came out at 0 in the test on Mus musculus [2]; 32 with Mus musculus [27]; 0 with Mus musculus [7]; 5 in the test on Mus musculus [9]; 20 in the test on Mus musculus [29]; 21 in the test with Mus musculus [13]. For the same molecule, the Activity in the test with Mus musculus [31] was found to be 2; in the test on Mus musculus [32], 8. Moreover, on D(2) dopamine receptor, the IC50 was determined as 293 nM.
